Series [1] addresses cAMP and cAMP-inhibited cGMP 3',5'-cyclic phosphodiesterase 10A (Homo sapiens, UniProt Q9Y233). Kind of series: Inhibition of human recombinant PDE10A assessed as inhibition of [3H]cAMP hydrolysis by scintillation proximity assay. The procedure, abridged: (§1)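 Scintillation proximity assay on recombinant human PDEs 1–11, with [³H]cAMP as substrate and hydrolysis of cAMP to AMP as read-out. Ki values are means of two experiments.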
(SPA uses beads or plates that emit light when radiolabelled molecules are held near them.)

Series [2] addresses T1, cGMP-inhibited 3',5'-cyclic phosphodiesterase 3A (Homo sapiens, UniProt Q14432). Kind of series: Inhibition of human recombinant PDE3A assessed as inhibition of [3H]cAMP hydrolysis by scintillation proximity assay. An outline of the steps:
as §1

Series [3] concerns the target T2, High affinity 3',5'-cyclic-AMP phosphodiesterase 7A (Homo sapiens, UniProt Q13946). Kind of series: Inhibition of human recombinant PDE7A1 assessed as inhibition of [3H]cAMP hydrolysis by scintillation proximity assay. The procedure, abridged: as §1
A short description of series [4]: Clearance in human hepatocytes assessed per 10^6 cells. In kind it is ADME, cell-based, Hepatocyte. Conditions: read-out: CLH.
Series [5] can be described thus: Clearance in rat hepatocytes assessed per 10^6 cells. In kind it is ADME, cell-based, Hepatocyte. Conditions: read-out: CLH.
Series [6] in a line: Clearance in monkey hepatocytes assessed per 10^6 cells. In kind it is ADME, cell-based, Macaca mulatta, Hepatocyte. Conditions: rhesus monkey, read-out: CLH.
Series [7] has as its target T1, cGMP-inhibited 3',5'-cyclic phosphodiesterase 3A. Kind of series: Inhibition of human recombinant PDE3A assessed as inhibition of [3H]cAMP hydrolysis at 3 uM by scintillation proximity assay. An outline of the steps: (§2)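 Recombinant human PDE3A or PDE7A1 was tested at a single 3 µM level in the scintillation proximity assay, with [³H]cAMP as substrate and cAMP-to-AMP hydrolysis as read-out. Results are expressed as % inhibition.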

Series [8] addresses T2, High affinity 3',5'-cyclic-AMP phosphodiesterase 7A. Kind of series: Inhibition of human recombinant PDE7A1 assessed as inhibition of [3H]cAMP hydrolysis at 3 uM by scintillation proximity assay. The procedure, abridged:
as §2

Series [9] is described as follows: Solubility of the compound in 2% DMSO at pH 7.4. In kind it is physicochemical.
The target in series [10] is hERG (KCNH2) (Homo sapiens, UniProt Q12809). Kind of series: Inhibition of human ERG at 10 uM. An outline of the steps: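 hERG inhibition was measured on the IonWorks platform at 10 µM.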
A short description of series [11]: Dissociation constant, pKa of the compound. In kind it is physicochemical.
The target of series [12] is Phosphodiesterase 1 (Homo sapiens, UniProt P54750+Q01064+Q14123). Kind of series: Inhibition of human recombinant PDE1 assessed as inhibition of [3H]cAMP hydrolysis by scintillation proximity assay. In kind it is protein assay. An outline of the steps:
as §1

In series [13] the target is cGMP-dependent 3',5'-cyclic phosphodiesterase (Homo sapiens, UniProt O00408). Kind of series: Inhibition of human recombinant PDE2 assessed as inhibition of [3H]cAMP hydrolysis by scintillation proximity assay. An outline of the steps:
as §1

In series [14] the target is Phosphodiesterase 4 (Homo sapiens, UniProt P27815+Q08499+Q07343+Q08493). Kind of series: Inhibition of human recombinant PDE4 assessed as inhibition of [3H]cAMP hydrolysis by scintillation proximity assay. In kind it is protein assay. The procedure, abridged: as §1
Series [15] addresses cGMP-specific 3',5'-cyclic phosphodiesterase (Homo sapiens, UniProt O76074). Kind of series: Inhibition of human recombinant PDE5 assessed as inhibition of [3H]cAMP hydrolysis by scintillation proximity assay. The procedure, abridged: as §1
In series [16] the target is Phosphodiesterase 6. Kind of series: Inhibition of human recombinant PDE6 assessed as inhibition of [3H]cAMP hydrolysis by scintillation proximity assay. In kind it is protein assay. An outline of the steps: as §1
Series [17] concerns the target Phosphodiesterase 8 (Homo sapiens, UniProt O95263+O60658). Kind of series: Inhibition of human recombinant PDE8 assessed as inhibition of [3H]cAMP hydrolysis by scintillation proximity assay. In kind it is protein assay. The procedure, abridged:
as §1

For series [18], the target named is High affinity cGMP-specific 3',5'-cyclic phosphodiesterase 9A (Homo sapiens, UniProt O76083). Kind of series: Inhibition of human recombinant PDE9 assessed as inhibition of [3H]cAMP hydrolysis by scintillation proximity assay. An outline of the steps: as §1
Series [19] has as its target Dual 3',5'-cyclic-AMP and -GMP phosphodiesterase 11A (Homo sapiens, UniProt Q9HCR9). Kind of series: Inhibition of human recombinant PDE11 assessed as inhibition of [3H]cAMP hydrolysis by scintillation proximity assay. An outline of the steps: as §1

Bounds are passed on as bounds.

Dual 3',5'-cyclic-AMP and -GMP phosphodiesterase 11A, sequence (Q9HCR9 whole entry): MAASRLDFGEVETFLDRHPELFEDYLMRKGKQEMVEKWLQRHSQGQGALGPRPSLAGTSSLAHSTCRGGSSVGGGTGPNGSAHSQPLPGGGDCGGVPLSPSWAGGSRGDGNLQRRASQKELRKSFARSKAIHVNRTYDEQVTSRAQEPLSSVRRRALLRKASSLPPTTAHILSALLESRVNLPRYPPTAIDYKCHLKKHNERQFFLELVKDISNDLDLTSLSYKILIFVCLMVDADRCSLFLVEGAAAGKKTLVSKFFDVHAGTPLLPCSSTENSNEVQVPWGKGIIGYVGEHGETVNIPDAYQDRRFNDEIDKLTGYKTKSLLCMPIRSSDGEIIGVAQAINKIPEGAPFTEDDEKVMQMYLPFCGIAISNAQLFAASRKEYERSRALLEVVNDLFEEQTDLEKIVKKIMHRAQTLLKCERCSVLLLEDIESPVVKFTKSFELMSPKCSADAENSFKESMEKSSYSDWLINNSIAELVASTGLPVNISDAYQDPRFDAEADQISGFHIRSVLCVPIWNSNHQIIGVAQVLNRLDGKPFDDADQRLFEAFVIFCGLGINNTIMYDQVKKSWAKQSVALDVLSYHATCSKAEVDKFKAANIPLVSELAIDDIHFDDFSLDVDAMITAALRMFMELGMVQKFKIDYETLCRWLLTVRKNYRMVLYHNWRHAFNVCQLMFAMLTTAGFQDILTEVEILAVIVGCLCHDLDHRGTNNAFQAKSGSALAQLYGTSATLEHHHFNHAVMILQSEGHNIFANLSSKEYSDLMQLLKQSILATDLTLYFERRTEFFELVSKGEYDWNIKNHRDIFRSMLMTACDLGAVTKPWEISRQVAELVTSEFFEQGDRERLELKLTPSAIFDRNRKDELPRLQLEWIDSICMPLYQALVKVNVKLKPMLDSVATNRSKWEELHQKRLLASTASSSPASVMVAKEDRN
T2 sequence (Q13946 whole entry): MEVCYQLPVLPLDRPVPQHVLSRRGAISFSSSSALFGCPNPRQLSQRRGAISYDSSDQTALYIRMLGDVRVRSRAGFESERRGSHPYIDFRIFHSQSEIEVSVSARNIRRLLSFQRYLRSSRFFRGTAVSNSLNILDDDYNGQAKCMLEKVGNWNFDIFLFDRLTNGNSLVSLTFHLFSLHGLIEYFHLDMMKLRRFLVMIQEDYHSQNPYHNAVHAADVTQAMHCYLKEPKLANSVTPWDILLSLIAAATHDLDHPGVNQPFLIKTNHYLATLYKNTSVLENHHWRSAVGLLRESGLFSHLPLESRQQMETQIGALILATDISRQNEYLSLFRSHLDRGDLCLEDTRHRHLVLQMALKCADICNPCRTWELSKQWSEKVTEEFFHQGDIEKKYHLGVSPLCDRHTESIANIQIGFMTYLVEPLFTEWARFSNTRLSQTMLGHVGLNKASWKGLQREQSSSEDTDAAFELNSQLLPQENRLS
cGMP-dependent 3',5'-cyclic phosphodiesterase, sequence (O00408 whole entry): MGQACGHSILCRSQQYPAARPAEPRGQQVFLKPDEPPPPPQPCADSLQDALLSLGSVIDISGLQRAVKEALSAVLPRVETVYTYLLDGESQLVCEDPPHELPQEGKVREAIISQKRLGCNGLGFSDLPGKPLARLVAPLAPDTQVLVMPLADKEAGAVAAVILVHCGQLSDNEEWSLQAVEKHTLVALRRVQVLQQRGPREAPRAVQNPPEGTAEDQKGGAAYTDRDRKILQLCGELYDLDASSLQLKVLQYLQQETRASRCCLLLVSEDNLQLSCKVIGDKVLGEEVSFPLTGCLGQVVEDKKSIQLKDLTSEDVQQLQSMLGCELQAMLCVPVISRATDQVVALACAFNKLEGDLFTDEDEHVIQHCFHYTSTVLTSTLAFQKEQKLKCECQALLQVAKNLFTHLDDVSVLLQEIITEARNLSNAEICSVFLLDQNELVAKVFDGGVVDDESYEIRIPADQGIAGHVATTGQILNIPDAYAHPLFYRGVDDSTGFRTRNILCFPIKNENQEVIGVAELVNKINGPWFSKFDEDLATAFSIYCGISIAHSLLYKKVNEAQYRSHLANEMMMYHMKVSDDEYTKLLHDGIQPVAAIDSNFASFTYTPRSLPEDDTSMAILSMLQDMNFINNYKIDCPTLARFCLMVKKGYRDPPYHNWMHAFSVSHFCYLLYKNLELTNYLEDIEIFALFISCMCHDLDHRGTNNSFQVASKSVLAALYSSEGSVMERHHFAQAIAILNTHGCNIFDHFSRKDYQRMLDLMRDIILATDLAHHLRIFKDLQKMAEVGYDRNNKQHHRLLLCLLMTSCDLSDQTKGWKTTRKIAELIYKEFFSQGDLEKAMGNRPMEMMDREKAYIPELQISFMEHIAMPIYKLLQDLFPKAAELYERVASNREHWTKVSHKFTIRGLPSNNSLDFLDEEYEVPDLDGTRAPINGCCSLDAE
hERG (KCNH2), sequence (Q12809 whole entry): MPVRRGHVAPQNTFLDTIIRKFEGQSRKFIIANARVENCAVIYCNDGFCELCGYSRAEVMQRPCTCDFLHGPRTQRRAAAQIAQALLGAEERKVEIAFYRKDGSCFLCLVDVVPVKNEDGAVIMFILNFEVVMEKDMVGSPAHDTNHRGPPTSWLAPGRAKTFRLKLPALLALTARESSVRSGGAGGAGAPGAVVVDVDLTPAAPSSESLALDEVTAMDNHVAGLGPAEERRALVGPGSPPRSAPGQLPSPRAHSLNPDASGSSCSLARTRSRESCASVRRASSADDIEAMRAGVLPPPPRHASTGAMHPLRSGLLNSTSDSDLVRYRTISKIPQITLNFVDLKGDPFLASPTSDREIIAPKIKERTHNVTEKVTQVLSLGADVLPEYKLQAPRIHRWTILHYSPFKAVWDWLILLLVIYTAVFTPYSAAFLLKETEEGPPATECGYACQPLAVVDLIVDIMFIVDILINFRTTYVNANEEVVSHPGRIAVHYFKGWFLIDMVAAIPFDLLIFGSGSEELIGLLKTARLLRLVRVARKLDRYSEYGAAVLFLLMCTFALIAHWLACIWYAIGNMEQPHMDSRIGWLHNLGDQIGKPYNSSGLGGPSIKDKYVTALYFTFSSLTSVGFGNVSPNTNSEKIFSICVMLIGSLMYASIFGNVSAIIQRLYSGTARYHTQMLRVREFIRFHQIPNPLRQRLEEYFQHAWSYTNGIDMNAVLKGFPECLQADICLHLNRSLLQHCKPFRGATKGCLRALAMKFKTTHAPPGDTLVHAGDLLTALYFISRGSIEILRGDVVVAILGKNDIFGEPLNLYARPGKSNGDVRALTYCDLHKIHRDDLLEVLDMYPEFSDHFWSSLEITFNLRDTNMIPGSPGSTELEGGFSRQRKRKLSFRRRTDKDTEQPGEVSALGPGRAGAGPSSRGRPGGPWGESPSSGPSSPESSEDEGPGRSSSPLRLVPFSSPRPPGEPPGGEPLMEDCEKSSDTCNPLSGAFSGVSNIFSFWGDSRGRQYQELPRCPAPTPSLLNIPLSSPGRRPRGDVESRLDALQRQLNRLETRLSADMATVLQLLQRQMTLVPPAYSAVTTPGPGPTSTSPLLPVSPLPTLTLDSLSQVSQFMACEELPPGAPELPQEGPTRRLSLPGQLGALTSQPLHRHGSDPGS
T1 sequence (Q14432 whole entry): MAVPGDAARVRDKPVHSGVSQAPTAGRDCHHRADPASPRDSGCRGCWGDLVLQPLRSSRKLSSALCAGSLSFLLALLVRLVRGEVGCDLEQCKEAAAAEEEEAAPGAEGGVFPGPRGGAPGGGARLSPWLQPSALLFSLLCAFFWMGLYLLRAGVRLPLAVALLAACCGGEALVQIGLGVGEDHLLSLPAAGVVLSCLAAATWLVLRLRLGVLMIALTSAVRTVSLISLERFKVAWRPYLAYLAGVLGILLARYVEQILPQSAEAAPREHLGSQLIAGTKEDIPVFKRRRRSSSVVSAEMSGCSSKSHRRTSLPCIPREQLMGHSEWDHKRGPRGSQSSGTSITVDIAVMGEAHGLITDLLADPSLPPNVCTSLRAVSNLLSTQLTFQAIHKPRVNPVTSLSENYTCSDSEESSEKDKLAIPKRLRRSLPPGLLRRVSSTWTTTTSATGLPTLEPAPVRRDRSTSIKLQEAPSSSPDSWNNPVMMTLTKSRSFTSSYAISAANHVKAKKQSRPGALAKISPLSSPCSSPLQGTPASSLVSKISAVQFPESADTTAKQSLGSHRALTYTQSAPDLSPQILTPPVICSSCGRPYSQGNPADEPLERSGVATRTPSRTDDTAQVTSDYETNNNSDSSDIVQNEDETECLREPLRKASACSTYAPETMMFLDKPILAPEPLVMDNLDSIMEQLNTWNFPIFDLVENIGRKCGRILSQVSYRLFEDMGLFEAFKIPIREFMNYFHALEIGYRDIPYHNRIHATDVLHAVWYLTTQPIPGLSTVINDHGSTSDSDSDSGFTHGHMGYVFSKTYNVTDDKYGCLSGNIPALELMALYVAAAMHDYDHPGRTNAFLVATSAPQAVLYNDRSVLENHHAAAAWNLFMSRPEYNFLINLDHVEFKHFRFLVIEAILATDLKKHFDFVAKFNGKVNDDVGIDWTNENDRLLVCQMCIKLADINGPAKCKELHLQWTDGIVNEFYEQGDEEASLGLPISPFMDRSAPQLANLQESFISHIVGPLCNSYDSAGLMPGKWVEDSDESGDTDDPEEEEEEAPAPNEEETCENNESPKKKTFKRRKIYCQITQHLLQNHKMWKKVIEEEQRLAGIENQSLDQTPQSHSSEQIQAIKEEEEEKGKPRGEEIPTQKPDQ

Take `COc1cc2c(cc1OC)-c1c(-c3cccc(Cl)c3)ncn1CC2`: the inhibition constant (Ki) in series [1] was 33 nM; in series [2], 954 nM; in series [3], 6930 nM. Further, the hepatocyte CLint in [4] is > 14 µL/min/1e6 cells; in series [5], 61 µL/min/1e6 cells; in [6], 66 µL/min/1e6 cells.
As to `COc1cc2c(cc1OC)-c1c(-c3cccc(N4CCOCC4)c3)ncn1CC2`, the Ki amounted to 6.4 nM in [1], 1470 nM in series [2] and 7500 nM in series [3]. Besides, the hepatocyte CLint in [4] is > 14 µL/min/1e6 cells; in series [5], 61 µL/min/1e6 cells; in series [6], 66 µL/min/1e6 cells.
As to `COc1cc2c(cc1OC)-c1c(-c3cnco3)ncn1CC2`, the values for the Ki in series [1], in series [2] and in series [3] were 31 nM, 1740 nM and 11100 nM, respectively. Moreover, the hepatocyte CLint was 25 µL/min/1e6 cells in series [4] and 67 µL/min/1e6 cells in series [6].
Take `COc1cc2c(cc1OC)-c1c(-c3cnc(CO)s3)ncn1CC2`: the Ki in [1] is 26 nM; in series [2], 540 nM; in series [3], 4600 nM.
Turning to `COc1cccc(-c2ncn3c2-c2cc(OC)c(OC)cc2CC3)c1`, the Ki in series [1] is 30 nM; in series [2], 136 nM; in series [3], 5540 nM. The figures for the hepatocyte CLint in [4], in series [5] and in [6] were > 14 µL/min/1e6 cells, 61 µL/min/1e6 cells and 66 µL/min/1e6 cells, respectively.
With `COc1cc2c(cc1OC)-c1c(-c3cscn3)ncn1CC2`, the Ki in series [1] amounted to 861 nM.
Take `COc1cc2c(cc1OC)-c1c(-c3cccc(Br)c3)ncn1CC2`: the inhibition constant (Ki) worked out at 32 nM in series [1], 1280 nM in [2] and 10100 nM in series [3]. Also, the hepatocyte CLint in [4] is > 14 µL/min/1e6 cells; in series [5], 61 µL/min/1e6 cells; in series [6], 66 µL/min/1e6 cells.
In the case of `COc1cc2c(cc1OC)-c1c(-c3cnc(C(=O)N4CCCOCC4)s3)ncn1CC2`, the Ki in [1] came out at 1.5 nM; in series [2], 24 nM; in series [3] it was 269 nM.
As to `COc1ccc(-c2ncn3c2-c2cc(OC)c(OC)cc2CC3)cc1`, the Ki in series [1] was 114 nM.
With `COc1cc2c(cc1OC)-c1c(-c3cnc(CN4CCOCC4)s3)ncn1CC2`, the inhibition constant (Ki) in series [1] was found to be 6.6 nM; in series [2], 148 nM; in [3] it was 4600 nM.
As for `COc1cc2c(cc1OC)-c1c(-c3ccccc3Cl)ncn1CC2`, the Ki in series [1] was 628 nM.
Turning to `COc1cc2c(cc1OC)-c1c(-c3cccnc3)ncn1C(C)C2` (stereo not given), the inhibitory constant (Ki) in series [1] came out at 12 nM. In [7], the inhibition was 97%.
Turning to `COc1cc2c(cc1OC)-c1c(-c3cnc(C(=O)N4CCOCC4)s3)ncn1CC2`, the inhibition constant Ki in series [1] was 10 nM; in series [2], 99 nM; in series [3], 613 nM.
`COc1cc2c(cc1OC)-c1c(-c3ccncc3)ncn1CC2`: the inhibition constant (Ki) in series [1] worked out at 101 nM.
Same read-out and setting: next, `COc1cc2c(cc1OC)-c1c(-c3cocn3)ncn1CC2`: 508 nM; `COc1cc2c(cc1OC)-c1c(-c3ccccc3OC)ncn1CC2`: 212 nM.
Consider `COc1cc2c(cc1OC)-c1c(-c3cncnc3)ncn1CC2`, for which the Ki in series [1] was 40 nM. Besides, the inhibition in series [7] amounted to 14%; in [8], 13%.
`COc1cc2c(cc1OC)-c1c(-c3cnc(C)s3)ncn1CC2`: the Ki in series [1] came out at 186 nM.
On the same count and under the same terms, next, `COc1cc2c(cc1OC)-c1c(-c3ccc(Cl)cc3)ncn1CC2`: 183 nM.
Take `COc1cc2c(cc1OC)-c1c(-c3cccnc3)nc(C)n1CC2`: the inhibitory constant (Ki) in series [1] was 25 nM; in series [2], 727 nM; in series [3], 5980 nM; in series [12] it was > 7950 nM; in series [13] it was > 7950 nM; in series [14], > 7950 nM. The inhibitory constant (Ki) in series [15], in series [16], in [17], in [18] and in series [19] was > 7950 nM each time. Further, the hepatocyte CLint in series [4] came out at 0.4 µL/min/1e6 cells; in series [5] it was 3.6 µL/min/1e6 cells; in [6] it was 26.6 µL/min/1e6 cells. Besides, the solubility in [9] was > 200 µM. This compound also gave an inhibition at 10 µM in series [10] of 29%. This compound gave a pKa in series [11] of 4.
With `COc1cc2c(cc1OC)-c1c(-c3cnc(C(=O)NC4CCOCC4)s3)ncn1CC2`, the Ki in [1] stood at 4.3 nM; in series [2], 828 nM; in [3], 550 nM. Also, the hepatocyte CLint was found to be 1.4 µL/min/1e6 cells in [4], 5.7 µL/min/1e6 cells in series [5] and 22.7 µL/min/1e6 cells in [6].
With `CCOc1cccc(-c2ncn3c2-c2cc(OC)c(OC)cc2CC3)c1`, the values for the inhibition constant Ki in series [1], in [2] and in [3] were 8 nM, 277 nM and 3760 nM, respectively. Besides, the hepatocyte CLint is > 14 µL/min/1e6 cells in series [4], 61 µL/min/1e6 cells in series [5] and 66 µL/min/1e6 cells in series [6].
As to `COc1cc2c(cc1OC)-c1c(-c3cnc(C(=O)NCc4ccccc4)s3)ncn1CC2`, the inhibition constant Ki was 40 nM in series [1], > 100000 nM in series [2] and 507 nM in series [3].
As to `COc1cc2c(cc1OC)-c1c(C3CCCCC3)ncn1CC2`, in [1], the Ki stood at 199 nM.
Same read-out and setting: the value for `COc1cc2c(cc1OC)-c1c(-c3cncn3C)ncn1CC2` was 264 nM.
Turning to `COc1cc2c(cc1OC)-c1c(-c3cnc(N4CCOCC4)s3)ncn1CC2`, the Ki is 26 nM in [1], 177 nM in series [2] and 2470 nM in series [3].
In the case of `COc1cc2c(cc1OC)-c1c(-c3cncs3)nc(C)n1CC2`, the Ki in series [1] is 20 nM; in series [2], 968 nM; in series [3], 6120 nM; in series [12] it was > 7100 nM; in [13], > 7100 nM; in series [14], > 7100 nM. Besides, the inhibition constant (Ki) in series [15], in series [16], in series [17], in series [18] and in series [19] was > 7100 nM each time. Further, the hepatocyte CLint was found to be 7.5 µL/min/1e6 cells in series [4], 9.2 µL/min/1e6 cells in series [5] and 65.5 µL/min/1e6 cells in series [6]. Moreover, in series [9], the solubility was > 150 µM. Also, testing at 10 µM in series [10] gave an inhibition of 10%. In addition, the pKa in series [11] is 5.
For the compound `COc1cc2c(cc1OC)-c1c(-c3ccccn3)ncn1CC2`, in series [1], the Ki amounted to 240 nM.
The same measure, in the same setting: next, `COc1cc2c(cc1OC)-c1c(-c3ccccc3)ncn1CC2`: 121 nM.
Take `COc1cc2c(cc1OC)-c1c(-c3cnc(CN4CCCOCC4)s3)ncn1CC2`: the inhibitory constant (Ki) in series [1] came to 3.8 nM; in series [2], 224 nM; in [3] it was 3770 nM.
On to `COc1cc2c(cc1OC)-c1c(-c3cnc(C(=O)N(C)C(C)(C)C)s3)ncn1CC2`, for which the inhibition constant (Ki) was 8.7 nM in series [1]; 149 nM in series [2]; 243 nM in series [3]; > 2000 nM in series [12]; > 2000 nM in series [13]; > 2000 nM in [14]. Also, the Ki in series [15], in [16], in [17], in [18] and in series [19] was > 2000 nM throughout. Besides, the results for the hepatocyte CLint in series [4], in series [5] and in series [6] were 66 µL/min/1e6 cells, 49 µL/min/1e6 cells and 59 µL/min/1e6 cells, respectively. Further, the solubility in series [9] is > 200 µM. The compound further showed an inhibition at 10 µM in series [10] of 40%. The pKa in [11] was 4.

By Ki is commonly meant the dissociation constant of the complex between target and ligand, obtained from inhibition or displacement. One may read the inhibition as the relative decrease from the control value, in per cent. For orientation: solubility means how much of the substance goes into solution per volume. The pKa is the negative logarithm of the acid dissociation constant.
